pIC50, pKi: −log10 of the molar value. Activity calls are given as the source filed them. The calls are words filed in the database; no cut-off is given here.
Tests used:
MDCK = assay: Inhibition of nucleoprotein/polymerase acidic protein (1 to 27 residues) interaction in Influenza A virus (A/WSN/1933 (H1N1)) infected in MDCK cells by Western blot analysis; type: cell-based
How it was run: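 MDCK cells were infected with A/WSN/33 at MOI 2 for 18 h and lysed in PBS with protease inhibitors and 0.5% NP40 by freezing; nucleic acids were not digested. Streptavidin beads loaded with 250 µM biotinylated PA(1-27) were incubated with the lysate 18 h at 4 °C, with or without compound. Bound NP was detected by anti-NP monoclonal western blot.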

[1] = Selectivity index, ratio of CC50 for MDCK cells to IC50 for pandemic Influenza A virus (A/Netherlands/602/09(H1N1)) infected in MDCK cells at MOI of 10^-3 after 18 hrs; type: toxicity, cell-based; details: dog, read-out: Ratio CC50/IC50
[2] = Safety index, ratio of compound CC50 to naproxen CC50 for MDCK cells by MTT assay; type: ADME, cell-based, Canis lupus familiaris; details: dog
Influenza A virus [3] = assay: Stabilization of Influenza A virus nucleoprotein assessed as melting temperature at 5 to 15 uM measured for 10 mins
Influenza A virus [4] = assay: Antiviral activity against pandemic Influenza A virus (A/Netherlands/602/09(H1N1)) infected in MDCK cells at MOI of 10^-3 assessed as decrease in viral load after 18 hrs by immunofluorescence analysis; type: functional, organism-based
[5] = Cytotoxicity against MDCK cells assessed as reduction in cell viability after 48 hrs by trypan blue staining based method; set-up: species or system Canis lupus familiaris; details: dog
How it was run: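 MDCK cells, 3.2 x 10^5 per well, were grown 24 h and then exposed to serial compound dilutions under the same conditions as the MTT test. At 48 h, cells were washed, trypsinised and stained with Trypan blue, and viable and dead cells were counted by phase-contrast microscopy.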

A549 = assay: Downregulation of COX2 level in human A549 cells infected with Influenza A virus at MOI of 2 at 100 uM after 18 hrs in presence of gamma-ATP by immunofluorescence analysis; type: cell-based; details: a549, 18 h
How it was run: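 A549 cells were pretreated with compound for 30 min, then either infected with IAV at MOI 2 for 18 h or activated with 100 µM γ-ATP for 1 h with or without compound. Cells were fixed in 3% PFA and permeabilised with 0.1% triton. COX2 was immunostained overnight with a primary antibody and detected with an Alexa 647 secondary.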

Influenza A virus [6] = assay: Antiviral activity against Influenza A virus (A/Udorn/1972 (H3N2)) infected in MDCK cells at MOI of 2 assessed as decrease in viral load after 18 hrs by immunofluorescence analysis; type: functional, organism-based
How it was run: (§1)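 MDCK or A549 cells, 0.32 x 10^6 per well, were held 24 h serum-free to 80% confluence and then infected at MOI 2. Compound (0.1–500 µM) or vehicle was added right after virus adsorption. At 18 h, viral NP was read by immunofluorescence and corrected for cell number by DAPI. Runs were in triplicate, repeated at least twice, and IC50 came from a dose-response fit.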

[7] = Selectivity index, ratio of CC50 for MDCK cells to IC50 for Influenza A virus (A/WSN/1933(H1N1)) infected in MDCK cells at MOI of 10^-3 after 48 hrs; type: toxicity, cell-based; details: dog, read-out: Ratio CC50/IC50
Influenza A virus [8] = assay: Antiviral activity against Influenza A virus (A/WSN/1933(H1N1)) infected in MDCK cells at MOI of 10^-3 assessed as decrease in viral load after 48 hrs by crystal violet staining-based plaque assay; type: functional, organism-based
How it was run: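 Serum-starved MDCK cells, 0.32 x 10^6 per well, were infected with A/WSN/33 at MOI 10^-3 (multi-cycle). Compound (0.1–500 µM) or vehicle was added immediately after adsorption. After 48 h, titres in clarified supernatant were read by plaque assay with crystal violet. Runs were in triplicate, repeated at least twice, and IC50 came from a dose-response fit.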

[9] = Binding affinity to Influenza A virus nucleoprotein by surface plasmon resonance analysis
[10] = Selectivity index, ratio of CC50 for human A549 cells to IC50 for Influenza A virus (A/Udorn/1972 (H3N2)) after 18 hrs; type: toxicity; details: read-out: Ratio CC50/IC50
Influenza A virus [11] = assay: Antiviral activity against Influenza A virus (A/Udorn/1972 (H3N2)) infected in human A549 cells assessed as decrease in viral load after 18 hrs by immunofluorescence analysis; type: functional, organism-based; details: A549, 18 h; how it was run: as §1
[12] = Selectivity index, ratio of CC50 for MDCK cells to IC50 for Influenza A virus (A/Udorn/1972 (H3N2)) infected in MDCK cells at MOI of 2 after 18 hrs; type: toxicity, cell-based; details: dog, read-out: Ratio CC50/IC50
Influenza A virus [13] = assay: Antiviral activity against Influenza A virus (A/WSN/1933(H1N1)) infected in MDCK cells at MOI of 2 assessed as decrease in viral load after 18 hrs by immunofluorescence analysis; type: functional, organism-based; how it was run: as §1
[14] = Selectivity index, ratio of CC50 for MDCK cells to IC50 for Influenza A virus (A/WSN/1933(H1N1)) infected in MDCK cells at MOI of 2 after 18 hrs; type: toxicity, cell-based; details: dog, read-out: Ratio CC50/IC50
Influenza A virus [15] = assay: Antiviral activity against Influenza A virus (A/Puerto Rico/8/1934(H1N1)) infected in C57BL/6J mouse assessed as increase in mouse survival at 8 mg/mouse/day, ip qd treated up to day 2 starting at 5 to 10 mins post infection measured at day 12; type: functional, organism-based
How it was run: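 Intranasal A/PR/8/34 challenge at 500 PFU in female C57BL/6J mice, 5–6 weeks old, under ketamine/xylazine. Dosing was i.p. once daily on days 0, 1 and 2, starting 5–10 min post-inoculation; 1 mg/mouse is 50 mg/kg and 8 mg/mouse is 400 mg/kg. There were 10 mice per group, with saline vehicle. Survival and body weight were scored daily, with 20% weight loss as the mortality endpoint.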

Influenza A virus [16] = assay: Antiviral activity against Influenza A virus (A/Puerto Rico/8/1934(H1N1)) infected in C57BL/6J mouse assessed as recovery of weight loss at 8 mg/mouse/day, ip qd […] starting at 5 to 10 mins post infection measured up to day 12; type: functional, organism-based
Influenza A virus [17] = assay: Antiviral activity against Influenza A virus (A/Puerto Rico/8/1934(H1N1)) infected in C57BL/6J mouse assessed as decrease in viral load in bronchoalveolar lavage at 8 mg/mouse/day, ip qd treated up to day 2 starting at 5 to 10 mins post infection relative to control; type: functional
How it was run: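 Female C57BL/6J mice, 5–6 weeks old, were anaesthetised with ketamine/xylazine (43/5 mg/kg) and inoculated intranasally with A/PR/8/34 at 500 PFU. Treatment was i.p. once daily on days 0, 1 and 2, starting 5–10 min after inoculation; 1 mg/mouse is 50 mg/kg and 8 mg/mouse is 400 mg/kg. BAL infectious titre was measured by plaque assay against saline-treated mice.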

SMILES | inhibition (active/not active) (MDCK) | selectivity ratio at 18 h [1] | selectivity ratio [2] | Tm (Influenza A virus [3]) [°C] | pIC50 (Influenza A virus [4]) | CC50 at 48 h [5] [µM] | Activity (A549) | pIC50 (Influenza A virus [6]) | selectivity ratio at 48 h [7] | pIC50 (Influenza A virus [8]) | pKi [9] | selectivity ratio at 18 h [10] | pIC50 (Influenza A virus [11]) | selectivity ratio at 18 h [12] | pIC50 (Influenza A virus [13]) | selectivity ratio at 18 h [14] | Activity (Influenza A virus [15]) | Activity (Influenza A virus [16]) | fold change (FC) (Influenza A virus [17])
COc1ccc2cc(-c3c(C(=O)O)cc(Oc4ccc(N)cc4)cc3C(=O)O)ccc2c1 | Active | 619 | 10 | 38 to 47 | 4.68 | ≥ 10000 |  |  |  |  |  |  |  |  |  |  |  |  | 
COc1ccc2cc(-c3c(C(=O)[O-])ccc(Oc4ccc(N)cc4)c3C(=O)[O-])ccc2c1.[Na+].[Na+] | Active | 17100 | 10 | 48 | 6.15 | ≥ 10000 | Non-Toxic | 4.89 | 9230 | 5.89 | 7.52 | 706 | 4.77 | 923 | 4.89 | 923 |  |  | 
CCOC(=O)C1=C[C@@H](OC(CC)CC)[C@H](NC(C)=O)[C@@H](N)C1 [OSELTAMIVIR] |  |  |  |  |  |  |  |  |  |  |  |  |  |  |  |  | Active | inactive | 260
